Source: ChEMBL document CHEMBL2440037, “GluK1 antagonists from 6-(carboxy)phenyl decahydroisoquinoline derivatives. SAR and evaluation of a prodrug strategy for oral efficacy in pain models” (Bioorg Med Chem Lett, 2013)

What was measured:
Glutamate receptor 2 = Glutamate receptor 2 (Homo sapiens, UniProt P42262); assay: Binding affinity to GluA2 receptor (unknown origin)
[1] = target: Glutamate receptor ionotropic, kainate 1 (Homo sapiens, UniProt P39086); assay: Binding affinity to GluK1 receptor (unknown origin)
Chain of Glutamate receptor ionotropic, kainate 1 (P39086 whole entry): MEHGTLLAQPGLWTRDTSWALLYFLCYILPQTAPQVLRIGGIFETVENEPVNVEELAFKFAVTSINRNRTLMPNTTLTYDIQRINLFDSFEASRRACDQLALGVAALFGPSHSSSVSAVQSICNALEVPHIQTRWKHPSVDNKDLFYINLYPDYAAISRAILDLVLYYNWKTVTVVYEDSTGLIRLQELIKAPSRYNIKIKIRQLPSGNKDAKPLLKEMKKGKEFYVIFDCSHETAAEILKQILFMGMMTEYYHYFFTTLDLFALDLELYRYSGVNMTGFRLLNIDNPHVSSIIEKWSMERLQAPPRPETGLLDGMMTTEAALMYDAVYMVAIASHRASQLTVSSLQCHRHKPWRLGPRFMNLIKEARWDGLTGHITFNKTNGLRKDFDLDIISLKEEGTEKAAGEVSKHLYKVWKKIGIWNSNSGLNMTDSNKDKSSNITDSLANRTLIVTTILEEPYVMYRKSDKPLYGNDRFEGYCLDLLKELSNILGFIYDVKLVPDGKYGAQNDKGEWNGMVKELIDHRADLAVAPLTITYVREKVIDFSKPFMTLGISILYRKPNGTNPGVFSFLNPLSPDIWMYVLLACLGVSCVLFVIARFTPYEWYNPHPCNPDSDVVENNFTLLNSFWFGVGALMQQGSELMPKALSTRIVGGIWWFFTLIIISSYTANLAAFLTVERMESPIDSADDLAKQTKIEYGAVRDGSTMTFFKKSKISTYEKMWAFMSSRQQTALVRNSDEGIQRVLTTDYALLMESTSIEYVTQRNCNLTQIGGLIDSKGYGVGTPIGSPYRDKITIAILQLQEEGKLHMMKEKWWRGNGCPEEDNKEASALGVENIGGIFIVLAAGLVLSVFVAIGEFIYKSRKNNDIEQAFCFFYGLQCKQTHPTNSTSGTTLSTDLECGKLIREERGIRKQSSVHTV

[2] = Tmax in Fischer rat at 10 mg/kg, po; assay type: ADME, organism-based; set-up: dose 10 mg/kg, route oral; details: in vivo
In short: (§1)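 Fischer rats; amino acid dosed orally as diethyl ester hydrochloride salt, 30 mg/kg (one entry at 10 mg/kg), three rats per time point. Amino acid plasma levels measured: AUC 0 to infinity, Cmax as maximum observed concentration, Tmax as time at Cmax. %F is amino acid exposure after oral ester dosing relative to the amino acid given iv.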

[3] = Oral bioavailability in Fischer rat at 10 mg/kg; assay type: ADME, organism-based; details: in vivo; in short: as §1
[4] = Cmax in Fischer rat at 10 mg/kg, po; assay type: ADME, organism-based; set-up: dose 10 mg/kg, route oral; details: in vivo; in short: as §1
[5] = AUC (0 to infinity) in Fischer rat at 10 mg/kg, po; assay type: ADME, organism-based; set-up: time infinity, dose 10 mg/kg, route oral; details: plasma; in short: as §1
[6] = Cmax in Fischer rat at 30 mg/kg, po; assay type: ADME, organism-based; set-up: dose 30 mg/kg, route oral; details: in vivo; in short: as §1
[7] = AUC (0 to infinity) in Fischer rat at 30 mg/kg, po; assay type: ADME, organism-based; set-up: time infinity, dose 30 mg/kg, route oral; details: plasma; in short: as §1
Rattus norvegicus [8] = assay: Antihyperalgesic activity against carrageenan-induced thermal hyperalgesia in po dosed rat; assay type: functional; details: read-out: MED
In short: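 Rat carrageenan-induced thermal hyperalgesia; amino acid given p.o. as diethyl ester hydrochloride salt at several doses, N = 6 per group; vehicle controls N = 6. Reported as minimal effective dose (MED).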

Rattus norvegicus [9] = assay: Analgesic activity in rat assessed as reversal of formalin-induced pain at 30 mg/kg, po; assay type: functional
In short: (§2)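 Rat formalin pain model; amino acid given p.o. as diethyl ester hydrochloride salt at 30 mg/kg (one entry at 100 mg/kg), N = 8–9; vehicle controls N = 8–12. Read-out is % reversal of formalin-induced pain.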

Rattus norvegicus [10] = assay: Neurotoxicity in po dosed rat assessed as sedative effect by rotorod test; assay type: toxicity, organism-based; details: in vivo
In short: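 Rotorod test in rats for sedative or ataxic effects; amino acid given p.o. as diethyl ester hydrochloride salt at several doses, N = 8, vehicle controls N = 8; minimal effective dose (MED) reported.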

[11] = Oral bioavailability in Fischer rat at 30 mg/kg; assay type: ADME, organism-based; details: in vivo; in short: as §1
[12] = Tmax in Fischer rat at 30 mg/kg, po; assay type: ADME, organism-based; set-up: dose 30 mg/kg, route oral; details: in vivo; in short: as §1
Rattus norvegicus [13] = assay: Analgesic activity in rat assessed as reversal of formalin-induced pain at 100 mg/kg, po; assay type: functional; in short: as §2

Chain of Glutamate receptor 2 (P42262 whole entry): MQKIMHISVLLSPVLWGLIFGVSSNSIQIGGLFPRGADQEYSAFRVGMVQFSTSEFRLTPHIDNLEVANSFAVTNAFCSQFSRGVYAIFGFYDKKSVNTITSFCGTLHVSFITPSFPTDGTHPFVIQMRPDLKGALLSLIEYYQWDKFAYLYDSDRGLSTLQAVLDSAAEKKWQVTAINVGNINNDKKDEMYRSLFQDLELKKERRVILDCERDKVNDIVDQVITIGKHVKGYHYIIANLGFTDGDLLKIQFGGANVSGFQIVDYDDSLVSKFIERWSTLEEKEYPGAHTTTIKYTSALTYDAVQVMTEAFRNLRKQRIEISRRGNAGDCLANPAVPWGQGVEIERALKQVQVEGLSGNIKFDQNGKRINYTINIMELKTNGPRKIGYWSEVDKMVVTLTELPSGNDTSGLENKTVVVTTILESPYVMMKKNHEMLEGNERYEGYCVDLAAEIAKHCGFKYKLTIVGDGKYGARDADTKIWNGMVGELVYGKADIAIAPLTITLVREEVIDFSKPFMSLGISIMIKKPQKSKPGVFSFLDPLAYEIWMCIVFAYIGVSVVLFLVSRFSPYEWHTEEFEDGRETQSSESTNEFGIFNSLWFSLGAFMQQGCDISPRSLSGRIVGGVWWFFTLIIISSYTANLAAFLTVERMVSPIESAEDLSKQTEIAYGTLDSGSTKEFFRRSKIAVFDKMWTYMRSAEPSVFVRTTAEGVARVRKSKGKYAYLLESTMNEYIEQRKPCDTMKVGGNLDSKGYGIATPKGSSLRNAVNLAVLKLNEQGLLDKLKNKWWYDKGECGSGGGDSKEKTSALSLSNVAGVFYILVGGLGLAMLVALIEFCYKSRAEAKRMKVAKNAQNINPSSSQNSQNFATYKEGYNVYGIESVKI

SMILES | Ki (Glutamate receptor 2) | Ki [1] | also measured
O=C(O)c1cccc(C[C@H]2CC[C@H]3CN[C@H](C(=O)O)C[C@H]3C2)c1 | 149 µM | 16 µM | –
Cc1cccc(C(=O)O)c1O[C@H]1CC[C@H]2CN[C@H](C(=O)O)C[C@H]2C1 | 818 µM | 228 µM | –
COc1ccc(O[C@H]2CC[C@H]3CN[C@H](C(=O)O)C[C@H]3C2)c(C(=O)O)c1 | 87 µM | 19 µM | –
Cc1ccc(O[C@H]2CC[C@H]3CN[C@H](C(=O)O)C[C@H]3C2)c(C(=O)O)c1 | 107 µM | 9.9 µM | –
O=C(O)c1cc(Cl)ccc1N[C@H]1CC[C@H]2CN[C@H](C(=O)O)C[C@H]2C1 | 3.3 µM | 3.6 µM | –
O=C(O)c1cc(Cl)ccc1S[C@H]1CC[C@H]2CN[C@H](C(=O)O)C[C@H]2C1 | 42 µM | 3.7 µM | –
O=C(O)c1cc(Cl)ccc1O[C@H]1CC[C@H]2CN[C@H](C(=O)O)C[C@H]2C1 | 19 µM | 1.5 µM | –
O=C(O)c1c(F)cccc1O[C@H]1CC[C@H]2CN[C@H](C(=O)O)C[C@H]2C1 | 93 µM | 9.7 µM | –
O=C(O)c1ccccc1O[C@H]1CC[C@H]2CN[C@H](C(=O)O)C[C@H]2C1 | 70 µM | 2.3 µM | –
O=C(O)c1ccccc1S[C@H]1CC[C@H]2CN[C@H](C(=O)O)C[C@H]2C1 | 15 µM | 0.8 µM | –
O=C(O)c1ccccc1N[C@H]1CC[C@H]2CN[C@H](C(=O)O)C[C@H]2C1 | 77 µM | – | –
O=C(O)c1ccccc1C[C@H]1CC[C@H]2CN[C@H](C(=O)O)C[C@H]2C1 | 29600 µM | 67 µM | –
O=C(O)c1cccc(O[C@H]2CC[C@H]3CN[C@H](C(=O)O)C[C@H]3C2)c1 | 44 µM | 6 µM | –
O=C(O)c1cccc(S[C@H]2CC[C@H]3CN[C@H](C(=O)O)C[C@H]3C2)c1 | 9 µM | – | –
O=C(O)c1cccc(N[C@H]2CC[C@H]3CN[C@H](C(=O)O)C[C@H]3C2)c1 | 238 µM | 8 µM | –
O=C(O)c1ccc(O[C@H]2CC[C@H]3CN[C@H](C(=O)O)C[C@H]3C2)cc1 | 913 µM | 267 µM | –

SMILES | Ki (Glutamate receptor 2) | Ki [1] | also measured
O=C(O)c1ccc(S[C@H]2CC[C@H]3CN[C@H](C(=O)O)C[C@H]3C2)cc1 | 418 µM | 19 µM | –
O=C(O)c1ccc(N[C@H]2CC[C@H]3CN[C@H](C(=O)O)C[C@H]3C2)cc1 | 1420 µM | – | –
Cl.O=C(O)c1ccc(C[C@H]2CC[C@H]3CN[C@H](C(=O)O)C[C@H]3C2)cc1 | 553 µM | – | Tmax [2]: 60 min; bioavailability [3]: 62.5%; Cmax [4]: 539 ng/mL; AUC(0-inf) [5]: 1510 ng·h/mL
O=C(O)c1cccc(Cl)c1O[C@H]1CC[C@H]2CN[C@H](C(=O)O)C[C@H]2C1 | 1470 µM | 316 µM | –
O=C(O)c1ccc(-c2ccccc2)cc1O[C@H]1CC[C@H]2CN[C@H](C(=O)O)C[C@H]2C1 | 8.8 µM | 0.5 µM | –
COc1ccc(C(=O)O)c(O[C@H]2CC[C@H]3CN[C@H](C(=O)O)C[C@H]3C2)c1 | 111 µM | 6.2 µM | –
Cc1ccc(C(=O)O)c(O[C@H]2CC[C@H]3CN[C@H](C(=O)O)C[C@H]3C2)c1 | 89 µM | 5.9 µM | –
O=C(O)c1ccc(Cl)cc1S[C@H]1CC[C@H]2CN[C@H](C(=O)O)C[C@H]2C1 | 22 µM | 1.3 µM | –
O=C(O)c1ccc(Cl)cc1O[C@H]1CC[C@H]2CN[C@H](C(=O)O)C[C@H]2C1 | 151 µM | 2.1 µM | –
O=C(O)c1cc(-c2ccccc2)ccc1O[C@H]1CC[C@H]2CN[C@H](C(=O)O)C[C@H]2C1 | 172 µM | 11 µM | –
CCOC(=O)c1ccccc1O[C@H]1CC[C@H]2CN[C@H](C(=O)OCC)C[C@H]2C1.Cl | – | – | Cmax [6]: 9200 ng/mL; AUC(0-inf) [7]: 24700 ng·h/mL; minimal effective dose (Rattus norvegicus [8]): 10 mg/kg; Activity (Rattus norvegicus [9]): 21.8%; MED (Rattus norvegicus [10]): > 30 mg/kg; bioavailability [11]: 75.3%; Tmax [12]: 30 min
CCOC(=O)c1ccc(C[C@H]2CC[C@H]3CN[C@H](C(=O)OCC)C[C@H]3C2)cc1.Cl | – | – | minimal effective dose (Rattus norvegicus [8]): 10 mg/kg; Activity (Rattus norvegicus [9]): 13.4%; MED (Rattus norvegicus [10]): > 30 mg/kg
CCOC(=O)c1ccccc1S[C@H]1CC[C@H]2CN[C@H](C(=O)OCC)C[C@H]2C1.Cl | – | – | Cmax [6]: 2980 ng/mL; AUC(0-inf) [7]: 7530 ng·h/mL; Activity (Rattus norvegicus [13]): 49.4%; minimal effective dose (Rattus norvegicus [8]): 10 mg/kg; MED (Rattus norvegicus [10]): > 100 mg/kg; bioavailability [11]: 38.8%; Tmax [12]: 30 min
CCOC(=O)c1ccc(Cl)cc1O[C@H]1CC[C@H]2CN[C@H](C(=O)OCC)C[C@H]2C1.Cl | – | – | Cmax [6]: 6450 ng/mL; AUC(0-inf) [7]: 9190 ng·h/mL; minimal effective dose (Rattus norvegicus [8]): > 10 mg/kg; Activity (Rattus norvegicus [9]): 14.9%; MED (Rattus norvegicus [10]): > 30 mg/kg; bioavailability [11]: 32.9%; Tmax [12]: 30 min
CCOC(=O)c1ccc(-c2ccccc2)cc1O[C@H]1CC[C@H]2CN[C@H](C(=O)OCC)C[C@H]2C1.Cl | – | – | Cmax [6]: 2700 ng/mL; AUC(0-inf) [7]: 7230 ng·h/mL; bioavailability [11]: 22.2%; Tmax [12]: 60 min
